Bioassay records (PubChem)
Shown are actives, neighbours in structure and some others; about 2% of the full set was active somewhere.
ATG4B inh: ATG4B (human) cysteine protease inhibition | inhibition, % at 8.33 µM | Q9Y4P1 | actives 0.51% (n = 340,000) | AID 504462 | ATG4B cleavage of LC3-PLA2, NBD-HPC fluorescence, 1 h; in the data active = inhibition above about 40%
Target sequence (Q9Y4P1 whole entry, looked up): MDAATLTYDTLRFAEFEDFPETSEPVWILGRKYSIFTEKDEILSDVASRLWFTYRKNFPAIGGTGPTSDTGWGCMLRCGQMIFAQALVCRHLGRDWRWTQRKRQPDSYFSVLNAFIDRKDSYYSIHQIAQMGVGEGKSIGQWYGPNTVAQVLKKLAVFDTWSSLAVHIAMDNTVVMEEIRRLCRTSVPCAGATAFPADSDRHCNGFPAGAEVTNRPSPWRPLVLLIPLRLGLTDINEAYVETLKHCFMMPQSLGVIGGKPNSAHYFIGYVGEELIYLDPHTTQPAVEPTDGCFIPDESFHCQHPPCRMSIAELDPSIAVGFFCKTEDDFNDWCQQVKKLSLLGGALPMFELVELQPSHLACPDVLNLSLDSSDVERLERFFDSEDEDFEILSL
CSN deneddyl inh: inhibitors of human CSN-mediated cullin deneddylation; Purified CSN, SCF-Nedd8-OG deneddylation, fluorescence polarization; inhibition, % at 12.5 µM; actives 0.38% (n = 360,000); AID 651999;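 active = pattern-corrected inhibition above about 35%, with an unprinted fluorescence ratio check between 0.5 and 1.5, limit read from the data, passing the limit was not always enough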
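assay system = purified human Csn5 enzyme expressed in HEK293T cells | amount = 0.24 nM enzyme | buffer or medium = Tris/NaCl/DTT buffer, pH 7.5 | reagent = 10 nM SCFSkp2-Nedd8OG | compound = one concentration, 12.5 µM, 0.25% DMSO | times = 90 min reaction at room temperature | signal = FP | read-out basis = % inhibition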
Rpn11 inh: inhibitors of human proteasome Rpn11; actives 0.59% (n = 360,000); human 26S proteasome, Ub4-pepOG fluorescence polarization; 20S core pre-blocked with epoxomicin; inhibition, % at 20 µM;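 active = inhibition at 20 µM, scaled to each plate's controls, above about 33%, limit read from the data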
SENP1 inh: blocks the human SENP1 SUMO protease catalytic domain | recombinant SENP1 catalytic domain, CyPet-SUMO1-YPet FRET cleavage | inhibition, % at 10 µM | AID 624204 | Q9P0U3 | actives 0.21% (n = 360,000);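 active = inhibition at least 30% at 10 µM, raw YFP signal under a set limit, fluorescence ratio 0.5 to 1.5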
Target sequence (Q9P0U3 419-644 limits assumed): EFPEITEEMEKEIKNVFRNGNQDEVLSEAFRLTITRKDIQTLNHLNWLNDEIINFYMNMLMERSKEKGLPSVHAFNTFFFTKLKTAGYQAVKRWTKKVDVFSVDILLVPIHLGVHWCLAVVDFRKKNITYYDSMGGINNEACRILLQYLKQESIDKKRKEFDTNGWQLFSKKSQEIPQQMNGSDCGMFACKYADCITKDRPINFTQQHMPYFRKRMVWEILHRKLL
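Assay system – human recombinant His6-tagged SENP1 catalytic domain enzyme · Input – SENP1 enzyme, 20 pM final · Buffer or medium – Tris pH 8 buffer plus EDTA, NaCl, BME, BSA, NP40, catalase · Schedule – 50 min reaction at room temperature · Technique – FRET read of cyan and yellow fluorescence · Control set – no-enzyme wells low, DMSO-plus-enzyme wells high control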
TPT1 inhibitor: inhibitors of Candida albicans tRNA 2'-phosphotransferase TPT1. recombinant caTPT1, FP RNA substrate dephosphorylation. inhibition, % at 5 µM. actives 0.81% (n = 300,000). AID 1962;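 active = inhibition above the mean of all tested compounds plus 3 SD, set per screening campaign, cut at about 24% in these data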
HNF4A DNA FP: change in binding of human HNF4 alpha to DNA. P41235. HNF4a-FITC DNA binding, fluorescence polarization, 1 h. activity change, % at 10 µM. actives 0.3% (n = 360,000); in the data active = activity change above about 30%, passing the limit was not always enough
TPT1 inh confirm: TPT1 (C. albicans) inhibition, confirmation; shares compounds with TPT1 inhibitor; recombinant caTPT1, fluorescence polarization, RNase T1 coupled; inhibition, % at 5 µM; actives 74% (n = 2,400);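 active = inhibition above the primary screen limit, the mean inhibition of all tested compounds plus 3 SD, cut at about 25% in these data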
RNase T1 inh: counter-screen for TPT1 inhibitors: inhibitors of Aspergillus oryzae RNase T1; shares compounds with TPT1 inhibitor; RNase T1 cleavage, fluorescence polarization, 1536-well; inhibition, % at 5 µM; actives 83% (n = 2,400); AID 2153;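 active = inhibition above the solvent-only control well mean plus 3 SD, limit set per screening run, cut at about 23% in these data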;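 note: inhibitors block cleavage so intact labeled substrate keeps polarization high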
Hits are given with their value; - = inactive; . = not tested or not shown.

SMILES	ATG4B inh	CSN deneddyl inh	Rpn11 inh	SENP1 inh	TPT1 inhibitor	HNF4A DNA FP	TPT1 inh confirm	RNase T1 inh
Nc1c2c(nc3ccc(Br)cc13)N(c1ccccc1)CC2	-	-	-	-	-	-	.	.
N#Cc1cc(C(=O)c2cc(Cl)ccc2O)cn(CC2CCCO2)c1=O (stereo not given)	-	-	-	-	-	-	.	.
C#CCOCCOCCOCCNc1nc(N2CCN(C(=O)CCCCCCCCCCNC(=O)[C@H](CCCN=C(N)N)n3cc(C[C@@H](C)CC)nn3)CC2)nc(N2CCN(C(=O)CCCCCCCCCCNC(=O)[C@@H]([C@H](C)CC)n3cc(CCCCCN)nn3)CC2)n1	.	.	.	.	-	.	.	.
COc1ccc(CNC(=O)[C@H](C)NC(=O)C2CCN(C(=O)[C@@H](N)Cc3ccccc3)CC2)cc1	-	-	-	-	-	-	.	.
Cc1ccc(C(=O)Cn2nc(C)c([N+](=O)[O-])c2C)c(C)c1	-	-	-	-	-	-	.	.
COc1ccccc1CCC(=O)OCC(=O)NC1CC1	-	-	-	-	-	-	.	.
CCN1C(=O)S/C(=C\c2ccc(N3CCOCC3)cc2C)C1=O	-	-	-	-	39.2	-	54.9	68.7
COc1nc(N)c(S(=O)(=O)c2ccc(C)cc2)cc1C#N	-	-	-	-	28.7	-	-	28.5
CCN(CC)C(=O)Cn1c(C)c(/C=C/c2cc[n+](C)cc2)c2ccccc21	-	99	.	-	108	-	108	107
C/C(=N/Nc1ccc([N+](=O)[O-])cc1)c1ccc(C)cc1C	-	-	-	-	26	-	36	47
COc1cc(C(=O)N[C@H](C(=O)Nc2nnc(C3CC3)s2)C(C)C)cc(OC)c1OC	-	-	-	-	-	-	.	.
Cn1c(CN2CCCC2)nc2cc(NC(=O)COc3ccc(Cl)cc3)ccc21	-	-	-	-	60	-	-	-
CCNC(=O)C1(C)CCN(C(=O)c2ccc(N(C)C)cc2)C1 (stereo not given)	.	-	-	-	.	-	.	.
CC(=O)c1cn(CC(=O)NCc2ccco2)c2ccccc12	-	-	-	-	-	-	.	.
Cc1ccc(C(=O)N/C(=C\c2ccc(-c3ccc([N+](=O)[O-])cc3)o2)C(=O)NC2CCS(=O)(=O)C2)cc1 (stereo not given)	-	-	.	-	47	-	58	71
COC(=O)c1cc(NC(=O)c2cccc(C(F)(F)F)c2)c(=O)oc1C/C=N/OCc1cccc(Cl)c1Cl	-	-	.	-	35.1	-	38.0	45.3
C=CCn1c(/N=C/c2ccc(N(C)C)cc2)nc2ccccc21	-	-	.	-	27	59	110	117
CCN(CC)CCCNC(=O)c1nn(-c2cccc(OC)c2)c(=O)c2ccccc12	-	-	-	-	-	-	.	.
Cc1cccc(NC(=O)CNC(=O)c2cc(S(=O)(=O)N(C)C)ccc2N2CCCC2)c1C	.	-	-	-	.	-	.	.
COc1ccc(OC)c(NS(=O)(=O)c2c(C(=O)N3CCCCCC3)c(C)n(C)c2C)c1	-	-	-	-	-	-	.	.
Cc1ccc(C(=O)OCC(=O)Nc2cc(C(C)(C)C)no2)c(C)c1	-	-	-	-	.	-	.	.
CCc1ccc(CN(Cc2cccnc2)C(=O)/C=C/c2ccc(OC)cc2)cc1	-	-	.	-	39	60	89	102
CC(C)NC(=O)C1CCN(C2CCN(C(=O)/C=C/c3cccs3)CC2)CC1	-	-	-	-	25	-	-	-
COCCNC(=S)N/N=C/c1ccc(-c2ccc([N+](=O)[O-])cc2)o1	-	-	.	-	46.9	-	50.5	63.4
CC1(C(=O)NS(=O)(=O)c2cccc(OC(F)F)c2)CCN1C(=O)CCc1cccs1 (stereo not given)	.	-	-	-	.	-	.	.
SMILES	ATG4B inh	CSN deneddyl inh	Rpn11 inh	SENP1 inh	TPT1 inhibitor	HNF4A DNA FP	TPT1 inh confirm	RNase T1 inh
CC(=Nc1cccc(O)c1)c1sc2ccccc2c1O	-	-	-	-	66	-	94	105
Cc1ccc(-c2cn3nc(-c4ccccc4)c(-c4ccccc4)nc3n2)cc1	-	-	-	-	68	-	71	75
COc1ccc(C(=O)NC2CC2)cc1OC1CCN(Cc2cc(C)cc(C)c2)CC1	-	-	-	-	-	-	.	.
Cn1cccc1/C=C1\SC(=S)N(Nc2ccccc2)C1=O	-	-	.	-	42	58	72	87
COc1ccc(C(=O)NCc2nnc(SCC(=O)N3CCC(C)CC3)o2)cc1	-	-	-	-	-	-	.	.
C/C(=N\Nc1ccc([N+](=O)[O-])cc1)c1ccc2c(c1)OCO2	-	-	-	-	57	-	53	65
COc1cccc(/C=C(\CC(=O)O)c2nc3ccccc3s2)c1	-	-	-	-	-	-	.	.
NC(=O)c1c(NC(=O)c2ccccc2)sc2c1CCN(Cc1ccccc1)C2	-	46	.	-	71	-	56	66
O=C1NC(=Nc2ccccc2Cl)S/C1=C\c1cccc([N+](=O)[O-])c1O	-	-	-	58	28	-	42	55
C=CCN=c1scc(-c2ccco2)n1/N=C/c1ccc(O)c(O)c1O	-	-	-	-	-	-	.	.
CCN(CC)C(=O)C1=C(C)N(CCCOC)C(=O)C(CC(=O)NC2CCCC2)C1 (stereo not given)	.	-	-	-	.	-	.	.
NC(=N\N=CCc1ccccc1)/C(N)=N/N=CCc1ccccc1	-	-	-	-	.	-	.	.
O=C(/C=C/c1cn(CC(O)CN2CCCCCC2)c2ccccc12)c1cccs1 (stereo not given)	-	-	.	-	57	-	68	76
Cc1c(C#N)c(O)[nH]c(=O)c1N=Nc1ccc(S(N)(=O)=O)cc1	-	-	-	-	25	-	-	26
Cc1ccc(C)n1N1C(=O)/C(=C\c2ccc(Cl)cc2)SC1=S	-	-	-	-	-	-	.	.
COc1ccc(CCNC(=O)CN(c2ccc(OC)c(OC)c2)S(=O)(=O)c2ccccc2)cc1OC	-	-	-	-	-	-	.	.
CN1CCc2c(sc(/N=C/c3cccs3)c2C(N)=O)C1	-	-	-	-	39	-	43	56
CCN(CC)c1ccc(NC(=O)Cn2c(C(C)NC(=O)c3ccccc3)nc3ccccc32)cc1 (stereo not given)	-	-	-	-	52.7	-	-	-
CCC(CC)=N/N=C/c1c(O)n(CC)c2cc(C3=NNC(=O)CC3)ccc12	-	-	-	-	63.5	-	43.8	56.3
COc1cc(OC)c(OC)cc1/C=C/C(=O)c1ccc(NS(=O)(=O)c2ccc(C)cc2)cc1	-	-	.	-	78.3	-	85.8	95.1
